Laboratory results from article PMC9377749 (Molecular Cancer Therapeutics, 2022).
Peptide text beside a SMILES is read from it. * marks the point of attachment. Doxorubicin(3'-N) = COc1cccc2c1C(=O)c1c(O)c3c(c(O)c1C2=O)C[C@@](O)(C(=O)CO)C[C@@H]3O[C@H]1C[C@H](N*)[C@H](O)[C@H](C)O1; Phosphonoacetyl = O=C(CP(=O)(O)O)*

Columns and labels:
[1] = tested on: patients; conditions: cited from earlier work
[2] = Tissue distribution and pharmacokinetics in E0771 tumor-bearing mice; assay type: in vivo, mouse; conditions: for t 1/2α / C max / AUC / Cmax / t max / t 1/2β: label = analyte
[3] = tested on: human iPSCs-derived cardiomyocytes; experiment: Impedance-based cardiotoxicity; assay type: cell-based
[4] = tested on: human erythroid progenitors; experiment: In vitro hematotoxicity, colony growth; assay type: cell-based
How it was run: (§1)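 Human erythroid and myeloid progenitors grown in MethoCult GF H84434 with continuous exposure to the test compound for 14 days. Progenitor proliferation was scored as colony growth and dose–response curves were fitted to give IC50.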

[5] = tested on: E0771 cells; experiment: In vitro 2D cytotoxicity; assay type: cell-based; conditions: Mus musculus, E0771, 72 h
[6] = Acute toxicity; assay type: in vivo, mouse; conditions: mouse, in vivo
[7] = tested on: H9C2 rat cardiomyocytes; experiment: In vitro cardiotoxicity; assay type: cell-based; conditions: for cytotoxicity in differentiated cardiomyocytes: differentiated H9C2; for cytotoxicity in mitotic cells: mitotic H9C2, 16 hrs treatment, viability 72 hrs later
[8] = tested on: LS 174T cells; experiment: In vitro 2D cytotoxicity; assay type: cell-based; conditions: Homo sapiens, LS174T, 72 h
[9] = tested on: C57BL6 mice (bone marrow repopulation); experiment: In vivo hematotoxicity, bone marrow transplantation from treated donors; parameters: species or system mouse; conditions: for survival of mice receiving BM from treated donors: day 41 post-transplantation, donors 58 mg/kg/week Dox or 1,026 mg/kg/week PhAc-ALGP-Dox
How it was run: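 Donor C57BL6 mice received the test compound (1,026 mg/kg/week) or doxorubicin (58 mg/kg/week) by intraperitoneal osmotic minipump for 7 days. Blood and bone marrow were collected 2 days later. Blood counts used a haematology analyser, and subpopulations were analysed by FACS (CTL = CD3+ CD8a+; B = CD45R+; CD4+; NK1.1+), n = 8. Bone marrow cells (1 × 10^7) were injected IV into 9.5 Gy-irradiated recipients, which were followed 41 days.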

[10] = tested on: MDA-MB-468 cells; experiment: In vitro 2D cytotoxicity; assay type: cell-based; conditions: Homo sapiens, MDA-MB-468, 72 h
[11] = tested on: human myeloid progenitors; experiment: In vitro hematotoxicity, colony growth; assay type: cell-based
How it was run: as §1

[12] = biological target: recombinant human CD10 (Homo sapiens, UniProt P08473); experiment: Peptidase cleavage assay; assay type: biochemical; conditions: after exposure to CD10, at 16 hours
Chain of recombinant human CD10 (P08473 whole entry): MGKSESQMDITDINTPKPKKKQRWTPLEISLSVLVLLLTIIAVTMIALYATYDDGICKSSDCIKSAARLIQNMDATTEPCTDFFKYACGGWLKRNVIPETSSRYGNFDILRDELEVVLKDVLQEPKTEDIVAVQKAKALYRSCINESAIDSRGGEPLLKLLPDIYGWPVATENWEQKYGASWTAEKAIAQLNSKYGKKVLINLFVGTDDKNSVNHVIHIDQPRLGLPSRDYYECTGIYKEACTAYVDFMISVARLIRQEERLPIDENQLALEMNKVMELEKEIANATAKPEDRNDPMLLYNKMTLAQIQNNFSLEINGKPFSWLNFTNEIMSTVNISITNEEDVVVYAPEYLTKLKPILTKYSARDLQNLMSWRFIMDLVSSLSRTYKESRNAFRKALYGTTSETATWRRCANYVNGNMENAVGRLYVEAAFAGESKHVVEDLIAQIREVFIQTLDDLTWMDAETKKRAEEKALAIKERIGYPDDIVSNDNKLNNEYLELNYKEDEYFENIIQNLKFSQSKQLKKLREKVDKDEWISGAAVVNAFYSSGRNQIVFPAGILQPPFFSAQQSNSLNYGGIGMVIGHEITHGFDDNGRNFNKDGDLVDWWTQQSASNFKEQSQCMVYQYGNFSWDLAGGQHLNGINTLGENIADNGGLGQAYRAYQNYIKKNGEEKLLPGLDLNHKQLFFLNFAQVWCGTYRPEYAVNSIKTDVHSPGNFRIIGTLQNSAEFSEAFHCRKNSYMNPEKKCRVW
How it was run: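 Test compound (2 μM) in 150 mM NaCl, 50 mM Tris, 1% BSA, pH 7.5, at 37°C. Reaction started with recombinant human enzyme at equi-active levels (CD10 0.08, NLN 0.8, THOP1 0.1 μg/mL).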

[13] = tested on: mice; experiment: Acute toxicity; assay type: in vivo, mouse; conditions: from LD50
[14] = tested on: MDA-MB-468 tumor bearing mice; experiment: MTD determination, weekly dosing; assay type: in vivo, mouse
How it was run: (§2)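 Female nu/nu NMRI mice, 6–8 weeks old, carried subcutaneous MDA-MB-468 xenografts (5 × 10^6 cells in PBS:Matrigel 1:1, right posterior flank). Healthy mice served alongside. Test compound was given weekly at 103, 206 or 309 mg/kg. Body weight, survival and tumor volume were monitored periodically during and after treatment, n = 5, mean ± SD.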

[15] = MTD determination, weekly dosing; assay type: in vivo, mouse; conditions: mouse, in vivo
How it was run: as §2

[16] = Plasma pharmacokinetics after IV administration in healthy mice; assay type: in vivo, mouse
How it was run: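 Healthy mice (n = 5 per group) received a single IV dose of test compound at 849.5 mg/kg. A second set received equimolar doses: test compound 23.6 mg/kg versus doxorubicin 13.3 mg/kg. Plasma levels of prodrug, peptide-doxorubicin intermediates and free doxorubicin were followed over time and t1/2 was determined.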

[17] = Tissue imaging by MALDI-FTICR MSI in E0771 tumor-bearing mice; assay type: in vivo, mouse; conditions: 849.5 mg/kg IV
How it was run: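 Female C57BL6 mice carried orthotopic E0771 tumors (1 × 10^6 cells in PBS injected into the mammary fat pad). Test compound was given IV at 849.5 mg/kg (reference doxorubicin 23 mg/kg). Whole-body and tumor sections were taken at 15 min, 24 h and 48 h and imaged by MALDI-FTICR MSI for free doxorubicin and metabolites, with H&E overlay.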

[18] = heart, IV Doxorubicin 92 μmol/kg
[19] = kidney, IV Doxorubicin 92 μmol/kg
[20] = liver, IV Doxorubicin 92 μmol/kg
[21] = plasma, IV Doxorubicin 92 μmol/kg
[22] = heart, IV PhAc-ALGP-Dox 92 μmol/kg
[23] = kidney, IV PhAc-ALGP-Dox 92 μmol/kg
[24] = liver, IV PhAc-ALGP-Dox 92 μmol/kg
[25] = plasma, IV PhAc-ALGP-Dox 92 μmol/kg
[26] = tumor, IV Doxorubicin 92 μmol/kg
[27] = tumor, IV PhAc-ALGP-Dox 92 μmol/kg

Which “tolerated dose relative to the standard dose of Dox” value [1] does the source give for COc1cccc2c1C(=O)c1c(O)c3c(c(O)c1C2=O)C[C@@](O)(C(=O)CO)C[C@@H]3O[C@H]1C[C@H](NC(=O)[C@H](CC(C)C)NC(=O)[C@H](C)NC(=O)[C@H](CC(C)C)NC(=O)CCNC(=O)CCC(=O)O)[C@H](O)[C@H](C)O1 [DTS-201, reference compound] here?
The value was 3.75 fold.

And the “well tolerated dose in patients” value ([1]; clinical trial)?
The value was “up to 400 mg/m^2”.

What about the “t 1/2α” value ([2]; heart, IV DTS-201 92 μmol/kg) of the same molecule?
Its value is 0.2.

And the “t 1/2α” value ([2]; kidney, IV DTS-201 92 μmol/kg)?
Its value is 0.4.

What about the “t 1/2α” value ([2]; liver, IV DTS-201 92 μmol/kg) of the same molecule?
The value was 0.6.

And the “t 1/2α” value ([2]; plasma, IV DTS-201 92 μmol/kg)?
The value was 0.25.

What about the “t 1/2α” value ([2]; tumor, IV DTS-201 92 μmol/kg) of the same molecule?
The value was 0.4.

What does the source list for COc1cccc2c1C(=O)c1c(O)c3c(c(O)c1C2=O)C[C@@](O)(C(=O)CO)C[C@@H]3O[C@H]1C[C@H](N)[C@H](O)[C@H](C)O1 [Dox, Doxorubicin, reference compound]?
cardiotoxicity (cellular impedance) ([3]; by 72 hours): 100%; IC50 [4]: 20 nM; IC50 [5]: 20 nM; LD50 [6]: 17 mg/kg; cytotoxicity in differentiated cardiomyocytes [7]: nanomolar potency; cytotoxicity in mitotic cells [7]: nanomolar potency; IC50 [8]: 20 nM; survival of mice receiving BM from treated donors [9]: 30%; t 1/2α [2, 18]: 5.6; t 1/2α [2, 19]: 2.7; t 1/2α [2, 20]: 2.1; concentration at 72 hours ([2]; mouse, tumor, intravenous, 53.4 mg/kg): 7300 nM; t 1/2α [2, 21]: 0.2; IC50 [10]: 110 nM; IC50 [11]: 10 nM

Which results are given for COc1cccc2c1C(=O)c1c(O)c3c(c(O)c1C2=O)C[C@@](O)([C@@H](O)CO)C[C@@H]3O[C@H]1C[C@H](N)[C@H](O)[C@H](C)O1 [DoxOL, Doxorubicinol]?
C max ([2]; heart, IV DTS-201 92 μmol/kg): <LoQ; AUC [2, 18]: 54; Cmax [2, 18]: 860 nM; t 1/2α [2, 18]: 47; t max [2, 18]: 240; C max [2, 22]: <LoQ; AUC ([2]; kidney, IV DTS-201 92 μmol/kg): 49.7; Cmax ([2]; kidney, IV DTS-201 92 μmol/kg): 1480 nM; t 1/2β ([2]; kidney, IV DTS-201 92 μmol/kg): 27.1; t max ([2]; kidney, IV DTS-201 92 μmol/kg): 240; AUC [2, 19]: 168; Cmax [2, 19]: 6800 nM; t 1/2α [2, 19]: 2.5; t 1/2β [2, 19]: 49; t max [2, 19]: 30; AUC [2, 23]: 20.8; Cmax [2, 23]: 1960 nM; t 1/2α [2, 23]: 1; t 1/2β [2, 23]: 19.7; t max [2, 23]: 30; AUC ([2]; liver, IV DTS-201 92 μmol/kg): 30.8; Cmax ([2]; liver, IV DTS-201 92 μmol/kg): 670 nM; t 1/2β ([2]; liver, IV DTS-201 92 μmol/kg): 33.4; t max ([2]; liver, IV DTS-201 92 μmol/kg): 120; AUC [2, 20]: 104; Cmax [2, 20]: 6000 nM; t 1/2α [2, 20]: 2.2; t 1/2β [2, 20]: 33.3; AUC [2, 24]: 10.6; Cmax [2, 24]: 440 nM; t 1/2β [2, 24]: 21.7; t max [2, 24]: 240; C max ([2]; plasma, IV DTS-201 92 μmol/kg): <LoQ; C max [2, 21]: <LoQ; C max [2, 25]: <LoQ; C max ([2]; tumor, IV DTS-201 92 μmol/kg): <LoQ; AUC [2, 26]: 8; Cmax [2, 26]: 120 nM; t max [2, 26]: 2,880; C max [2, 27]: <LoQ

Which results are given for COc1cccc2c1C(=O)c1c(O)c3c(c(O)c1C2=O)C[C@@](O)(C(=O)CO)C[C@@H]3O[C@H]1C[C@H](NC(=O)[C@@H]2CCCN2C(=O)CN)[C@H](O)[C@H](C)O1 [GP-Dox]?
t 1/2α [2, 22]: 0.3; t 1/2α [2, 23]: 0.2; t 1/2α [2, 24]: 1.4; t 1/2α [2, 25]: 0.2; t 1/2α [2, 27]: 0.5

Which “amount of LGP-Dox detected from PhAc-ALGP-Dox” value [12] does the source give for COc1cccc2c1C(=O)c1c(O)c3c(c(O)c1C2=O)C[C@@](O)(C(=O)CO)C[C@@H]3O[C@H]1C[C@H](NC(=O)[C@@H]2CCCN2C(=O)CNC(=O)[C@@H](N)CC(C)C)[C@H](O)[C@H](C)O1 [LGP-Dox] here?
Its value is 2.65%.

And the “t 1/2α” value [2, 23]?
Its value is 0.1.

What about the “t 1/2α” value [2, 25] of the same molecule?
Its value is 0.15.

Which “concentrations at which alterations were induced” value ([3]; cellular impedance, up to 72 h) does the source give for COc1cccc2c1C(=O)c1c(O)c3c(c(O)c1C2=O)C[C@@](O)(C(=O)CO)C[C@@H]3O[C@H]1C[C@H](NC(=O)[C@@H]2CCCN2C(=O)CNC(=O)[C@H](CC(C)C)NC(=O)[C@H](C)NC(=O)CP(=O)(O)O)[C@H](O)[C@H](C)O1 [PhAc-ALGP-Dox] (Phosphonoacetyl-ALGP-{Doxorubicin(3'-N)}) here?
The value was > 5000 nM.

What about the “times more payload that can be administered than Dox” value [13] of the same molecule?
The value was 27 times.

What about the LD50 [6] of the same molecule?
Its LD50 is 780 mg/kg.

And the “cytotoxicity in differentiated cardiomyocytes” value [7]?
Its value is “essentially resilient”.

And the “cytotoxicity in mitotic cells” value [7]?
Its value is “considerably less affected”.

And the “reduction of circulating cytotoxic T lymphocytes (CTL) in donor mice” value ([9]; 1,026 mg/kg/week via osmotic minipumps, 7 days)?
The value was 15%.

And the “survival of mice receiving BM from treated donors” value [9]?
The value was 80%.

What about the “highest tolerated dose as Dox equivalent” value ([14]; every weeks × 4) of the same molecule?
The value was 87 mg/kg Dox equivalent.

And the “higher tolerability compared with the parental drug” value ([14]; in vivo)?
The value was 10 fold.

And the body weight loss ([14]; tumor bearing mice, four cycles of 206 mg/kg weekly, mild but reversible)?
Its body weight loss is 15%.

What about the MTD at 672 h [15] of the same molecule?
Its MTD at 672 h is 154 mg/kg.

And the “t 1/2α” value [2, 22]?
Its value is 0.17.

What about the “greater retention of Dox in the tumor microenvironment compared with the parental drug” value ([2]; in vivo) of the same molecule?
The value was 5 fold.

What about the “t 1/2α” value [2, 23] of the same molecule?
The value was 0.1.

And the “t 1/2α” value [2, 24]?
Its value is 0.7.

What about the “t 1/2α” value [2, 25] of the same molecule?
The value was 0.21.

And the “free Dox exposure lower than after equimolar dosage of Dox” value ([2]; plasma, PhAc-ALGP-Dox 94.4 mg/kg vs Dox 53.4 mg/kg)?
Its value is 15 fold.

And the “t 1/2α” value [2, 27]?
Its value is 0.3.

What about the “intratumoral free Dox concentration lower than after equimolar Dox” value ([2]; tumor, PhAc-ALGP-Dox 94.4 mg/kg vs Dox 53.4 mg/kg) of the same molecule?
The value was 2.8 fold.

What about the “increase of exposure to free Dox compared with administration of Dox (13.3 mg/kg)” value ([16]; 849.5 mg/kg PhAc-ALGP-Dox, molar concentration 36-fold higher) of the same molecule?
The value was 1.9 fold.

And the “free Dox lower than after Dox” value ([16]; equimolar doses, PhAc-ALGP-Dox 23.6 mg/kg vs Dox 13.3 mg/kg)?
The value was 19 fold.

What about the half-life ([16]; mouse, in vivo, iv, 849.5 mg/kg) of the same molecule?
Its half-life is 6.5 to 8.5 min.

What about the “time for which presence of free Dox in tumor remained stable” value [17] of the same molecule?
The value was ≥ 48 h.
